These results are taken from PMC10842602 (Bioorganic & medicinal chemistry, 2023).

The test concerns the target T1, WT human SLACK (Homo sapiens, UniProt Q5JUK3).
T1 sequence (Q5JUK3 1-1235 isoform Q5JUK3-3): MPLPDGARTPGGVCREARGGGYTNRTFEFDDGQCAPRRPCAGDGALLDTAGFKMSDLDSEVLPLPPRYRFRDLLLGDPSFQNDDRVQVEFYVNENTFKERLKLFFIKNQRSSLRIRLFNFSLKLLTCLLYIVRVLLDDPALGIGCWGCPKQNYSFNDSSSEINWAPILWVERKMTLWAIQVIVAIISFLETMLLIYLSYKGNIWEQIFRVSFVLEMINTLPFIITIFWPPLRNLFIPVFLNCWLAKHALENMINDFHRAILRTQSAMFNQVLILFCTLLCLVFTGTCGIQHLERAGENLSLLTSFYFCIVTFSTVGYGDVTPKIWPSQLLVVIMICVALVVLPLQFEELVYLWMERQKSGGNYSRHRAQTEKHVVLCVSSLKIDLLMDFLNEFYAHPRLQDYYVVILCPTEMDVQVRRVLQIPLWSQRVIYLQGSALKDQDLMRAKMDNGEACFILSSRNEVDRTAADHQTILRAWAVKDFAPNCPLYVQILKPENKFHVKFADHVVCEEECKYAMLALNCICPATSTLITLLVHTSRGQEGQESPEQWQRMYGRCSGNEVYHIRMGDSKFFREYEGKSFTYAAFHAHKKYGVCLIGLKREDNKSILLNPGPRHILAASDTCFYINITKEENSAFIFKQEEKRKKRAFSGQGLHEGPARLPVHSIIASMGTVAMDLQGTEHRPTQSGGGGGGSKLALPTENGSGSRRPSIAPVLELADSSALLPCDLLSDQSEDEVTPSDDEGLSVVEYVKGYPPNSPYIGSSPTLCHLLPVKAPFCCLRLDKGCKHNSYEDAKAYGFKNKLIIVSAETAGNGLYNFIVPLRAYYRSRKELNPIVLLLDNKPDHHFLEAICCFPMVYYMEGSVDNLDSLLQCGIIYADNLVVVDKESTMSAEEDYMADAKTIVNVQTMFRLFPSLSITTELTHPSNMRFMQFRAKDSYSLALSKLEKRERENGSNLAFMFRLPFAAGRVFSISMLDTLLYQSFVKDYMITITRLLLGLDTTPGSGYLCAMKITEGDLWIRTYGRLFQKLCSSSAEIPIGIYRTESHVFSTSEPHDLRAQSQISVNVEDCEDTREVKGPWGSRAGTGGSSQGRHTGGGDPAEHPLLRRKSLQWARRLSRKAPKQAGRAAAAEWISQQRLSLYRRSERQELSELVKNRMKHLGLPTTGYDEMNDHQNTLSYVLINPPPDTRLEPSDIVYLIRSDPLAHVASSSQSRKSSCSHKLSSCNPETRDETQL
Description: Tl+ flux assay in HEK-293 cells stably expressing WT human SLACK. The class given is cell-based. To be noted: for IC50 / EC50: CRC; for Mode: Tl+ flux, HEK-293 cells expressing WT SLACK. In short, it runs like this:
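Stably transfected HEK-293 cells expressing wild-type human SLACK; thallium flux read-out. IC50 or EC50 taken from concentration-response curves, and each compound classed as inhibitor, activator or not active. Efficacy is the response amplitude at 30 μM test compound, as a percentage of the maximum response to a reference SLACK inhibitor (for inhibitors) or loxapine (for activators).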

[1] abbreviates: IC50 for compounds of mode Inh (also cells printed Inactive).

Each structure is given as a SMILES string.

As to `O=S(=O)(c1ccccc1F)N1CC(c2nc(-c3ccsc3)no2)C1` [Compound 11, 5-(1-((2-Fluorophenyl)sulfonyl)azetidin-3-yl)-3-(thiophen-3-yl)-1,2,4-oxadiazole], the “IC50 / EC50” value (EC50 for compounds of mode Act) was 4.8 µM.
The same measure, in the same setting: then `O=S(=O)(c1cccc(F)c1)N1CC(c2nc(-c3ccsc3)no2)C1` [Compound 12, 5-(1-((3-Fluorophenyl)sulfonyl)azetidin-3-yl)-3-(thiophen-3-yl)-1,2,4-oxadiazole], with greater than 10 µM.
Consider `O=S(=O)(c1ccc(F)cc1)N1CC(c2nc(-c3ccsc3)no2)C1` [Compound 13, 5-(1-((4-Fluorophenyl)sulfonyl)azetidin-3-yl)-3-(thiophen-3-yl)-1,2,4-oxadiazole], for which the Mode result is “Inactive”. For the same compound, the “IC50 / EC50” value under setting [1] is listed as “Inactive”.
Regarding `O=S(=O)(c1ccccc1Cl)N1CC(c2nc(-c3ccsc3)no2)C1` [Compound 14, 5-(1-((2-Chlorophenyl)sulfonyl)azetidin-3-yl)-3-(thiophen-3-yl)-1,2,4-oxadiazole], the “IC50 / EC50” value (EC50 for compounds of mode Act) turned out to be 7.5 µM.
Regarding `O=S(=O)(c1cccc(Cl)c1)N1CC(c2nc(-c3ccsc3)no2)C1` [Compound 15, 5-(1-((3-Chlorophenyl)sulfonyl)azetidin-3-yl)-3-(thiophen-3-yl)-1,2,4-oxadiazole], the Mode result is reported as “Inactive”. Besides, the “IC50 / EC50” value under setting [1] is given as “Inactive”.
With `O=S(=O)(c1ccc(Cl)cc1)N1CC(c2nc(-c3ccsc3)no2)C1` [Compound 16, 5-(1-((4-Chlorophenyl)sulfonyl)azetidin-3-yl)-3-(thiophen-3-yl)-1,2,4-oxadiazole], the Mode result is “Inactive”. Besides, under setting [1], the “IC50 / EC50” value is on record as “Inactive”.
With `O=S(=O)(c1ccccc1C(F)(F)F)N1CC(c2nc(-c3ccsc3)no2)C1` [Compound 17, 3-(Thiophen-3-yl)-5-(1-((2-(trifluoromethyl)phenyl)sulfonyl)azetidin-3-yl)-1,2,4-oxadiazole], the “IC50 / EC50” value (EC50 for compounds of mode Act) worked out at 6.0 µM.
Still for that read-out and setting: as for `O=S(=O)(c1cccc(C(F)(F)F)c1)N1CC(c2nc(-c3ccsc3)no2)C1` [Compound 18, 3-(Thiophen-3-yl)-5-(1-((3-(trifluoromethyl)phenyl)sulfonyl)azetidin-3-yl)-1,2,4-oxadiazole], the figure is 6.2 µM.
For the compound `O=S(=O)(c1ccc(C(F)(F)F)cc1)N1CC(c2nc(-c3ccsc3)no2)C1` [Compound 19, 3-(Thiophen-3-yl)-5-(1-((4-(trifluoromethyl)phenyl)sulfonyl)azetidin-3-yl)-1,2,4-oxadiazole], the Mode entry was “Inactive”. Under setting [1], the “IC50 / EC50” value is recorded as “Inactive”.
Take `Cc1cccc(S(=O)(=O)N2CC(c3nc(-c4ccsc4)no3)C2)c1` [Compound 21, 3-(Thiophen-3-yl)-5-(1-(m-tolylsulfonyl)azetidin-3-yl)-1,2,4-oxadiazole]: the “IC50 / EC50” value (EC50 for compounds of mode Act) is greater than 10 µM.
Turning to `Cc1ccc(S(=O)(=O)N2CC(c3nc(-c4ccsc4)no3)C2)cc1` [Compound 22, 3-(Thiophen-3-yl)-5-(1-tosylazetidin-3-yl)-1,2,4-oxadiazole], the Mode result is on record as “Inactive”. Under setting [1], the “IC50 / EC50” value is on record as “Inactive”.
Take `COc1cccc(S(=O)(=O)N2CC(c3nc(-c4ccsc4)no3)C2)c1` [Compound 24, 5-(1-((3-Methoxyphenyl)sulfonyl)azetidin-3-yl)-3-(thiophen-3-yl)-1,2,4-oxadiazole]: the Mode entry is recorded as “Inactive”. Further, the “IC50 / EC50” value under setting [1] is “Inactive”.
For the compound `CCCCOc1ccccc1S(=O)(=O)N1CC(c2nc(-c3ccsc3)no2)C1` [Compound 28, 5-(1-((2-Butoxyphenyl)sulfonyl)azetidin-3-yl)-3-(thiophen-3-yl)-1,2,4-oxadiazole], the Mode entry was “Inactive”. Also, under setting [1], the “IC50 / EC50” value is recorded as “Inactive”.
For the compound `CCNc1ccccc1S(=O)(=O)N1CC(c2nc(-c3ccsc3)no2)C1` [Compound 29], the Mode result is given as “Inactive”. In addition, under setting [1], the “IC50 / EC50” value was “Inactive”.
For the compound `CCCc1ccccc1S(=O)(=O)N1CC(c2nc(-c3ccsc3)no2)C1` [Compound 30], the “IC50 / EC50” value under setting [1] was greater than 10 µM.
Take `CCOc1ccccc1CN1CC(c2nc(-c3ccsc3)no2)C1` [Compound 31]: where the note is “EC50 for compounds of mode Act”, the “IC50 / EC50” value is greater than 10 µM.
Turning to `CCOc1ccccc1C(C)N1CC(c2nc(-c3ccsc3)no2)C1` (stereo not shown) [Compound 32], the “IC50 / EC50” value (EC50 for compounds of mode Act) is greater than 10 µM.
On the same count and under the same terms, as for `CCOc1ccccc1C(=O)N1CC(c2nc(-c3ccsc3)no2)C1` [Compound 33], the figure is greater than 10 µM; as for `CCOc1ccccc1CC(=O)N1CC(c2nc(-c3ccsc3)no2)C1` [Compound 34], greater than 10 µM.
`CCOc1ccccc1NC(=O)N1CC(c2nc(-c3ccsc3)no2)C1` [Compound 35]: the “IC50 / EC50” value (EC50 for compounds of mode Act) is greater than 10 µM.
Still for that read-out and setting: then `CCOc1ccccc1OC(=O)N1CC(c2nc(-c3ccsc3)no2)C1` [Compound 36], with greater than 10 µM.
Consider `CCOc1ccccc1S(=O)(=O)N1CC(c2nc(-c3ccccc3)no2)C1` [Compound 40, 5-(1-((2-Ethoxyphenyl)sulfonyl)azetidin-3-yl)-3-phenyl-1,2,4-oxadiazole], for which the “IC50 / EC50” value under setting [1] is greater than 10 µM.
As to `CCOc1ccccc1S(=O)(=O)N1CC(c2nc(-c3ccccc3F)no2)C1` [Compound 41, 5-(1-((2-Ethoxyphenyl)sulfonyl)azetidin-3-yl)-3-(2-fluorophenyl)-1,2,4-oxadiazole], under setting [1], the “IC50 / EC50” value worked out at 7.9 µM.
As for `CCOc1ccccc1S(=O)(=O)N1CC(c2nc(-c3cccc(F)c3)no2)C1` [Compound 42, 5-(1-((2-Ethoxyphenyl)sulfonyl)azetidin-3-yl)-3-(3-fluorophenyl)-1,2,4-oxadiazole], the Mode entry is “Inactive”. Moreover, the “IC50 / EC50” value under setting [1] is on record as “Inactive”.
With `CCOc1ccccc1S(=O)(=O)N1CC(c2nc(-c3ccccc3Cl)no2)C1` [Compound 44, 3-(2-Chlorophenyl)-5-(1-((2-ethoxyphenyl)sulfonyl)azetidin-3-yl)-1,2,4-oxadiazole], the “IC50 / EC50” value under setting [1] worked out at 8.0 µM.
For `CCOc1ccccc1S(=O)(=O)N1CC(c2nc(-c3cccc(Cl)c3)no2)C1` [Compound 45, 3-(3-Chlorophenyl)-5-(1-((2-ethoxyphenyl)sulfonyl)azetidin-3-yl)-1,2,4-oxadiazole], the Mode entry is “Inactive”. In addition, the “IC50 / EC50” value under setting [1] is “Inactive”.
Consider `CCOc1ccccc1S(=O)(=O)N1CC(c2nc(-c3ccc(Cl)cc3)no2)C1` [Compound 46, 3-(4-Chlorophenyl)-5-(1-((2-ethoxyphenyl)sulfonyl)azetidin-3-yl)-1,2,4-oxadiazole], for which the “IC50 / EC50” value under setting [1] turned out to be 11 µM.
In the case of `CCOc1ccccc1S(=O)(=O)N1CC(c2nc(-c3ccccc3C(F)(F)F)no2)C1` [Compound 47, 5-(1-((2-Ethoxyphenyl)sulfonyl)azetidin-3-yl)-3-(2-(trifluoromethyl)phenyl)-1,2,4-oxadiazole], the “IC50 / EC50” value (EC50 for compounds of mode Act) came to 1.9 µM.
Turning to `CCOc1ccccc1S(=O)(=O)N1CC(c2nc(-c3cccc(C(F)(F)F)c3)no2)C1` [Compound 48, 5-(1-((2-Ethoxyphenyl)sulfonyl)azetidin-3-yl)-3-(3-(trifluoromethyl)phenyl)-1,2,4-oxadiazole], under setting [1], the “IC50 / EC50” value worked out at 11 µM.
Consider `CCOc1ccccc1S(=O)(=O)N1CC(c2nc(-c3ccccc3C)no2)C1` [Compound 50, 5-(1-((2-Ethoxyphenyl)sulfonyl)azetidin-3-yl)-3-(o-tolyl)-1,2,4-oxadiazole], for which the “IC50 / EC50” value (EC50 for compounds of mode Act) is greater than 10 µM.
